Activity calls are given as the source filed them. No cut-off for these calls is given here.
Tests used:
[1] = Inhibition of PI3K/AKT/mTOR signaling in human Bel7402 cells assessed as reduction in AKT phosphorylation after 24 to 72 hrs by Western blot analysis; format: cell-based
Summary of the method: (§1)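 Bel7402 cells (1.5 × 10^5/mL) exposed to compound at 1.0 and 2.5 μM for 24 or 72 h. Lysates (0.05 mg/lane) separated on 12% SDS-PAGE and blotted to nitrocellulose. Probed for total Akt, phospho-Akt (Ser473), total mTOR and phospho-mTOR, HRP secondary, chemiluminescent detection. Quantified from three separate assays, mean ± SD.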

Bel-7402 [2] = assay: Antiproliferative activity against human Bel7402 cells after 72 hrs by MTT assay; format: functional, cell-based; details: Bel-7402, 72 h
Bel-7402 [3] = assay: Induction of apoptosis in human Bel7402 cells assessed as annexin-V positive cells at 5 uM after 72 hrs by Annexin-V/PI staining based flow cytometry relative to control; format: functional
Summary of the method: (§2)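 Bel7402 cells (10 000) cultured overnight, then exposed to compound at 1.0 or 5.0 μM, or vehicle, for 72 h. Harvested, stained with annexin-V APC and 7-AAD for 15 min. Apoptotic percentage measured by flow cytometry (APC ex 633/em 660 nm; 7-AAD ex 488/em 647 nm). Three separate assays, mean ± SD.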

Huh-7 = assay: Antiproliferative activity against human HuH7 cells after 72 hrs by MTT assay; format: functional, cell-based; details: Huh-7, 72 h
L02 = assay: Cytotoxicity against human LO2 cells after 72 hrs by MTT assay; format: functional, cell-based; details: L02, 72 h
Summary of the method: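 Cells grown in DMEM with 10% heat-inactivated FBS, penicillin/streptomycin, 37 °C, 5% CO2. Seeded at 10^4 cells/mL overnight, then exposed to a range of compound concentrations for 72 h; 0.1% DMSO negative control. MTT (5 mg/mL stock) added, absorbance read at 570 nm; percent inhibition from three independent experiments, mean ± SD.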

Bel-7402 [4] = assay: Induction of apoptosis in human Bel7402 cells assessed as increase in cleaved PARP level at 5 uM after 72 hrs by Western blot analysis; format: functional, cell-based
Summary of the method: (§3)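 Subconfluent Bel7402 cells (1.5 × 10^5/mL) exposed to vehicle or compound for 72 h, then lysed. Lysates (0.05 mg/lane) run on 12% SDS-PAGE, transferred to nitrocellulose, blocked in 5% nonfat milk. Probed for Bax, Bcl-2, cleaved caspase-3 and cleaved PARP, with HRP secondary and chemiluminescence. Levels normalized to β-actin; three separate assays, mean ± SD.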

Bel-7402 [5] = assay: Induction of autophagy in human Bel7402 cells assessed as accumulation of autophagic vacuoles at 1 uM after 24 hrs by acridine orange staining based fluorescence microscopic method; format: functional, cell-based
Summary of the method: (§4)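 Bel7402 cells (10 000) cultured overnight, then exposed to compound at 1.0 or 5.0 μM, or vehicle. Stained with 1 mg/mL acridine orange for 15−20 min, then dye removed. Red versus green fluorescence viewed by fluorescence microscopy at 400×. Representative images from three independent experiments.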

Bel-7402 [6] = assay: Induction of apoptosis in human Bel7402 cells assessed as annexin-V positive cells at 1 uM after 72 hrs by Annexin-V/PI staining based flow cytometry relative to control; format: functional; summary of the method: as §2
[7] = target: T1, Histone deacetylase (Homo sapiens) (UniProt Q13547+O15379+Q9UBN7+Q92769+Q9UQL6+Q8WUI4+Q9BY41+Q96DB2+P56524+Q9UKV0+Q969S8); assay: Inhibition of HDAC in human Bel7402 cells assessed as increase in acetylated alpha-tubulin expression incubated for 72 hrs by Western blot analysis; format: cell-based
Summary of the method: (§5)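 Bel7402 cells exposed to vehicle or compound (1.0 and 3.0 μM) for 72 h, with SAHA 5.0 μM as reference. Lysates (0.05 mg/lane) run on 12% SDS-PAGE and transferred to nitrocellulose. Probed with anti-acetyl-H3 and anti-acetyl-α-tubulin, HRP secondary, chemiluminescence. Quantified from three separate assays, mean ± SD.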

Bel-7402 [8] = assay: Induction of autophagy in human Bel7402 cells assessed as accumulation of autophagic vacuoles at 5 uM after 24 hrs by acridine orange staining based fluorescence microscopic method; format: functional, cell-based; summary of the method: as §4
Bel-7402 [9] = assay: Induction of autophagy in human Bel7402 cells assessed as upregulation of LC3-2 level at 5 uM after 24 to 72 hrs by Western blot analysis; format: functional, cell-based
Summary of the method: (§6)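 Bel7402 cells (1.5 × 10^5/mL) exposed to compound at indicated doses, or vehicle, for 24 or 72 h. Lysates (0.05 mg/lane) separated on 12% SDS-PAGE, blotted to nitrocellulose, blocked in 5% milk. Probed with anti-LC3, anti-p62 and anti-beclin-1, HRP secondary, chemiluminescent detection. Levels quantified relative to β-actin; three separate assays, mean ± SD.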

Bel-7402 [10] = assay: Induction of autophagy in human Bel7402 cells assessed as upregulation of Beclin1 level at 1 to 5 uM after 24 to 72 hrs by Western blot analysis; format: functional, cell-based; summary of the method: as §6
[11] = target: T1, Histone deacetylase (Homo sapiens); assay: Inhibition of HDAC in human Bel7402 cells assessed as increase in acetylated histone h3 expression incubated for 72 hrs by Western blot analysis; format: cell-based; summary of the method: as §5
Bel-7402 [12] = assay: Induction of autophagy in human Bel7402 cells assessed as downregulation of LC3-I level at 1 to 5 uM after 24 to 72 hrs by Western blot analysis; format: functional, cell-based; summary of the method: as §6
SMMC-7721 = assay: Antiproliferative activity against human SMMC7721 cells after 72 hrs by MTT assay; format: functional, cell-based; details: SMMC-7721, 72 h
Homo sapiens = species on record: Homo sapiens; assay: Selectivity ratio of IC50 for human HDAC3 to IC50 for human HDAC6
Summary of the method: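 Recombinant human HDAC1, 3, 6 and 8 (fluorimetric kit) incubated with compound over a range of concentrations and Boc-Lys(Ac)-AMC substrate at 37 °C for 60 min. Reaction quenched with lysine developer; after 30 min, fluorescence read at ex 355/em 460 nm. Inhibition taken relative to control and IC50 fitted; ratios built from these IC50s.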

Bel-7402 [13] = assay: Induction of apoptosis in human Bel7402 cells assessed as increase in cleaved PARP level at 1 uM after 72 hrs by Western blot analysis; format: functional, cell-based; summary of the method: as §3
Bel-7402 [14] = assay: Effect on mTOR expression in human Bel7402 cells at 1 to 2.5 uM after 24 to 72 hrs by Western blot analysis; format: ADME, cell-based; details: bel-7402, 2.5 µM; summary of the method: as §1

SMILES: COc1ccc(-c2nc(NCCCOc3ccc(/C=C/C(=O)NO)cc3OC)cc3c2[nH]c2ccccc23)cc1
- inhibition [1]: Dose-dependent effect
- IC50 (Bel-7402 [2]): 1000 nM
- Activity (Bel-7402 [3]): 73.8%
- IC50 (Huh-7): 1100 nM
- IC50 (L02): > 25000 nM
- Activity (Bel-7402 [4]): Active
- Activity (Bel-7402 [5]): Active
- Activity (Bel-7402 [6]): 49.6%
- inhibition [7]: Dose-dependent effect
- Activity (Bel-7402 [8]): Active
- Activity (Bel-7402 [9]): Active
- Activity (Bel-7402 [10]): Active
- inhibition [11]: Dose-dependent effect
- Activity (Bel-7402 [12]): Active
- IC50 (SMMC-7721): 2900 nM
- Ratio IC50 (Homo sapiens): 7 to 11
- Activity (Bel-7402 [13]): Active
- Activity (Bel-7402 [14]): Non-Toxic

Source: ChEMBL document CHEMBL4376807, “Hydroxamic Acid Derivatives of β-Carboline/Hydroxycinnamic Acid Hybrids Inducing Apoptosis and Autophagy through the PI3K/Akt/mTOR Pathways” (J Nat Prod, 2019)
